Experimental data taken from ChEMBL document CHEMBL1687753, “Mitochondrial DNA depletion and respiratory chain activity in primary human subcutaneous adipocytes treated with nucleoside analogue reverse transcriptase inhibitors” (Antimicrob Agents Chemother, 2010).
Calls of active or inactive are those of the source.

How the values were obtained:
[1] = test system: Homo sapiens; assay: Inhibition of electron transport protein complex 1/3 in human subcutaneous preadipocytes at 3 uM after 30 to 60 days by photometric analysis; format: cell-based
How it was run: (§1)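 Pooled primary human abdominal subcutaneous preadipocytes induced to differentiate with drug (DMSO vehicle, ≤0.1%) added at day 0 and kept to day 30 or 60. Cells sonicated twice for 10 s; substrates added to lysates and conversion by complexes I+III, II+III, IV, V and citrate synthase read photometrically at 37°C. Three independent experiments.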

[2] = Toxicity in human subcutaneous preadipocytes assessed as decrease of cell cultures at 3 uM after 30 days using oil red O fluorescence staining by conventional fluorescence microscopy; format: cell-based; conditions: 720 h
How it was run: (§2)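 On day 30 of differentiation with drug present from day 0, cells were fixed in 10% formalin and stained with 0.21% oil red O. Staining was viewed by fluorescence and light microscopy. For quantification, dye was extracted with isopropanol and read at 495 nm, also adjusted for viable cell number. Five independent experiments.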

[3] = Toxicity in human subcutaneous preadipocytes assessed as decrease of PPARgamma expression at 3 uM after 18 days by RT-PCR analysis; format: cell-based; conditions: 432 h
How it was run: (§3)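 Differentiating preadipocytes were harvested at day 18. RNA from three plates was pooled and reverse transcribed, and qRT-PCR was run with 42 cycles of 94/55/72°C. Values were normalized to transferrin receptor or beta-actin by standard curve. Triplicates from three independent experiments.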

[4] = Toxicity in human subcutaneous preadipocytes assessed as decrease of insulin-sensitizing adipokine expression at 3 uM after 30 days by RT-PCR analysis; format: cell-based; conditions: 720 h
How it was run: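 Adiponectin mRNA at day 30 was measured by qRT-PCR normalized to transferrin receptor or beta-actin, using pooled RNA and cDNA. Triplicates from three independent experiments.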

[5] = Toxicity in human subcutaneous preadipocytes assessed as effect on mitochondrial membrane potential at 3 uM after 30 days using JC-1 red/green fluorescence dye by flow cytometry analysis; format: cell-based; conditions: 720 h
How it was run: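 Pooled primary human subcutaneous preadipocytes (passage ≤4) were differentiated with drug or DMSO vehicle from day 0 and cultured 30 days. Staining with the JC-1 kit was followed by flow cytometry, and the JC-1 red/green fluorescence intensity ratio was used as the membrane potential read-out. CCCP served as the depolarization control. Three independent experiments, means ± SEM.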

[6] = test system: Homo sapiens; assay: Inhibition of electron transport protein complex 2/3 in human subcutaneous preadipocytes at 3 uM after 30 to 60 days by photometric analysis; format: cell-based; how it was run: as §1
[7] = Toxicity in fully differentiated human subcutaneous preadipocytes assessed as cell death at 3 uM after 30 days using […] by conventional fluorescence microscopy; conditions: 720 h
How it was run: (§4)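 Trypan blue exclusion counted by microscopy at each medium change every fifth day during 30 days of drug exposure in differentiating pooled preadipocytes. Final viability was calculated by excluding the cumulative percentage of dead cells. Five independent experiments.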

[8] = Toxicity in human subcutaneous preadipocytes assessed as triacylglyceride droplets at 3 uM after 30 days using oil red O fluorescence staining by conventional fluorescence microscopy; format: cell-based; conditions: 720 h
How it was run: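 Preadipocytes were differentiated with a hormone cocktail (IBMX for the first 7 days, dexamethasone, insulin, indomethacin; high-glucose DMEM for days 0–18), with drug or vehicle present from day 0 to day 30. Cells were fixed in 10% formalin, stained with 0.21% oil red O in 60% isopropanol, and imaged by fluorescence microscopy. Quantification was by isopropanol extraction at 495 nm, optionally adjusted for viable cells.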

[9] = test system: Homo sapiens; assay: Inhibition of electron transport protein complex 4 in human subcutaneous preadipocytes at 3 uM after 30 to 60 days by photometric analysis; format: cell-based; how it was run: as §1
[10] = Toxicity in human subcutaneous preadipocytes assessed as decrease of mitochondrial DNA abundance at 3 uM after 60 days by RT-PCR analysis; format: cell-based; conditions: 1440 h
How it was run: (§5)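 mtDNA content of differentiated preadipocytes at day 30 or 60 of drug exposure was measured by real-time quantitative PCR with human-specific primers. Absolute copy numbers came from serial dilutions of plasmid standards. Three independent experiments.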

[11] = Toxicity in human subcutaneous preadipocytes assessed as decrease of cell viability measured every 5 days at 3 uM after 30 days using […]; format: cell-based; conditions: 720 h; how it was run: as §4
[12] = test system: Homo sapiens; assay: Inhibition of citrate synthase in human subcutaneous preadipocytes at 3 uM after 30 to 60 days by photometric analysis; format: cell-based; how it was run: as §1
[13] = Toxicity in human subcutaneous preadipocytes assessed as decrease of mitochondrial DNA copy number per cell at 3 uM after 60 days by RT-PCR analysis; format: cell-based; set-up: scale not given: the % may be the effect or the level left; conditions: 1440 h; how it was run: as §5
[14] = Toxicity in human subcutaneous preadipocytes assessed as decrease of PPARgamma expression at 0.1 uM after 18 days by RT-PCR analysis; format: cell-based; conditions: 432 h; how it was run: as §3
[15] = Toxicity in human subcutaneous preadipocytes assessed as decrease of mitochondrial DNA abundance at 3 uM after 30 days by RT-PCR analysis; format: cell-based; conditions: 720 h; how it was run: as §5
[16] = Toxicity in human subcutaneous preadipocytes assessed as decrease of C/EBPalpha expression at 3 uM after 18 days by RT-PCR analysis; format: cell-based; conditions: 432 h; how it was run: as §3
[17] = test system: Homo sapiens; assay: Inhibition of electron transport protein complex 5 in human subcutaneous preadipocytes at 3 uM after 30 to 60 days by photometric analysis; format: cell-based; how it was run: as §1
[18] = Toxicity in human subcutaneous preadipocytes assessed as effect on mitochondrial mass at 3 uM after 30 days using […] by flow cytometry analysis; format: cell-based; conditions: 720 h
[19] = Toxicity in human subcutaneous preadipocytes assessed as decrease of adiponectin expression at 3 uM after 30 days by ELISA; format: cell-based; conditions: 720 h
How it was run: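 Adiponectin secreted into the medium over days 25 to 30 of drug exposure in differentiating preadipocytes was measured by sandwich ELISA of culture supernatant. Three independent experiments.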

[20] = Toxicity in human subcutaneous preadipocytes assessed as cell death at 3 uM after 30 days using […]; format: cell-based; conditions: 720 h; how it was run: as §4
[21] = Toxicity in human subcutaneous preadipocytes assessed as decrease of C/EBPalpha expression at 0.1 uM after 18 days by RT-PCR analysis; format: cell-based; conditions: 432 h; how it was run: as §3
[22] = Toxicity in human subcutaneous preadipocytes assessed as acquisition of adipocyte shape at 3 uM after 30 days using oil red O fluorescence staining by conventional fluorescence microscopy; format: cell-based; conditions: 720 h; how it was run: as §2

Cc1cn([C@H]2C=C[C@@H](CO)O2)c(=O)[nH]c1=O [STAVUDINE]
inactive: inhibition [1] | inhibition [6] | inhibition [9] | inhibition [12] | inhibition [17]
50%: Activity [13]
Non-toxic: Activity [3] | Activity [4] | Activity [5] | Activity [8] | Activity [14] | Activity [16] | Activity [18] | Activity [19] | Activity [21] | Activity [22]
Toxic: Activity [2] | Activity [7] | Activity [10] | Activity [11] | Activity [15] | Activity [20]
